Reference: PMC6720533 (Biomolecules & Therapeutics, 2019)

Legend:
[1] = biological target: recombinant human CK2α1 (Homo sapiens, UniProt P68400); assay: CK2 kinase activity assay; format: biochemical; conditions: 10 μM ATP, 60 min
How it was run: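 Recombinant human CK2α1 (50 ng) was incubated with 2.5 μg CK2α1 substrate, 10 μM ATP, and test compound, reference inhibitor or DMSO for 60 min at room temperature. ADP-Glo reagent stopped the reaction and depleted remaining ATP. Detection reagent then converted ADP to ATP for luciferase/luciferin luminescence, which tracks the ADP formed as the measure of kinase activity.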

[2] = tested on: RS4;11 cells; assay: WST-1 metabolic activity assay; format: cell-based; conditions: Homo sapiens, RS4-11, 72 h, read-out: metabolic activity
How it was run: (§1)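 Test compound came from a 10 mM DMSO stock. Cells were seeded at 5×10^4/well in triplicate with 5 or 10 μM final compound; controls got matched DMSO. After 72 h at 37°C, 5% CO2, WST-1 was added for a further 3 h. Absorbance was read at 450 nm (reference 620 nm), and metabolic activity given as % of DMSO control.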

[3] = tested on: CEM cells; assay: WST-1 metabolic activity assay; format: cell-based; conditions: Homo sapiens, CCRF-CEM, 72 h, read-out: metabolic activity
How it was run: as §1

[4] = tested on: Jurkat cells; assay: WST-1 metabolic activity assay; format: cell-based; conditions: Homo sapiens, 72 h, read-out: metabolic activity
How it was run: as §1

[5] = tested on: SEM cells; assay: WST-1 metabolic activity assay; format: cell-based; conditions: Homo sapiens, 72 h, read-out: metabolic activity
How it was run: as §1

Sequence of recombinant human CK2α1 (P68400 whole entry): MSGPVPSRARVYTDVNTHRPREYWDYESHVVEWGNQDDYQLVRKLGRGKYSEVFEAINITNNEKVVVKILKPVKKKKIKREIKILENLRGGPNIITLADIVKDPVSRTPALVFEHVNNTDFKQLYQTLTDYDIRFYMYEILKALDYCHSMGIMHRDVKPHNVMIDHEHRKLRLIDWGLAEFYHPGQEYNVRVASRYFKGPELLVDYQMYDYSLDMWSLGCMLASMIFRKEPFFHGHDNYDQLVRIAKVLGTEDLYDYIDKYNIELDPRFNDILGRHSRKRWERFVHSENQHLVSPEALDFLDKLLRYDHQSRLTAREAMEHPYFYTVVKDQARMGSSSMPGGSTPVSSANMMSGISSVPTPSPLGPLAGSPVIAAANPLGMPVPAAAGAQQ

| Compound | CK2 enzyme activity ([1]; 0.1 μM) | CK2 enzyme activity compared to DMSO (100%) ([1]; 1 μM) | activity at 5 µM [2] | activity at 10 µM [2] | viability at 5 µM [3] | viability at 10 µM [3] | viability at 5 µM [4] | viability at 10 µM [4] | activity at 5 µM [5] | activity at 10 µM [5] |
| --- | --- | --- | --- | --- | --- | --- | --- | --- | --- | --- |
| O=C(O)c1ccc2c(c1)nc(Nc1cccc(Cl)c1)c1ccncc12 [CX-4945, reference compound] | Reduction of CK2 enzyme activity | 3.4 ± 0.3% | – | – | – | – | – | – | – | – |
| Cc1cc(C)c2nc3n(c(=O)c2c1)Cc1ccccc1-3 [FX-8, 6,8-Dimethylisoindolo[1,2-b]quinazolin-10(12H)-one] | – | – | 61.5% | 55.8% | 97% | 85% | 95.2% | 92.5% | 23.3% | 14.5% |
| Cc1ccc2c(=O)n3c(nc2c1)-c1ccc(F)cc1C3 [FX-5, 2-Fluoro-7-methylisoindolo[1,2-b]quinazolin-10(12H)-one] | – | – | 91.4% | 86.7% | 101% | 95% | 94% | 96.5% | 91.7% | 74.7% |
| COc1ccc2c(N)nc(-c3ccccc3)cc2c1 [FX-42, 6-Methoxy-3-phenylisoquinolin-1-amine] | – | – | – | – | – | – | 88.4% | 32.4% | 66.7% | 24.5% |
| Cc1ccc2nc3n(c(=O)c2c1)Cc1ccccc1-3 [FX-7, 8-Methylisoindolo[1,2-b]quinazolin-10(12H)-one] | – | – | 61.3% | 49.4% | 96.1% | 85% | 91.4% | 84.3% | 52.1% | 25.2% |
| O=c1c2cc(Cl)ccc2nc2n1Cc1ccccc1-2 [FX-3, 8-Chloroisoindolo[1,2-b]quinazolin-10(12H)-one] | – | – | 73.8% | 40.2% | 76.2% | 86% | 57.9% | 77% | 32% | 26.7% |
| O=c1c2ccccc2nc2n1Cc1cc(F)ccc1-2 [FX-6, 2-Fluoroisoindolo[1,2-b]quinazolin-10(12H)-one] | – | – | 76.6% | 67.1% | 93.2% | 107% | 105% | 97.5% | 72.1% | 51.4% |
| CC(=O)c1ccc2c(=O)n3c(nc2c1)-c1ccccc1C3 [FX-1, 7-Acetylisoindolo[1,2-b]quinazolin-10(12H)-one] | – | – | 99.3% | 94.4% | 87.1% | 83.9% | 93.4% | 68.5 ± 14.8% | 107% | 97.7% |
| O=c1c2ccc(F)cc2nc2n1Cc1ccccc1-2 [FX-2, 7-Fluoroisoindolo[1,2-b]quinazolin-10(12H)-one] | – | – | 97.3% | 79.8% | 86.3% | 77.2% | 81.3% | 54.3% | 100% | 69.8% |
| Cc1ccc2cc(-c3ccccc3)nc(N)c2c1 [FX-43, 7-Methyl-3-phenylisoquinolin-1-amine] | – | – | – | – | – | – | 107% | 104% | 94.7% | 94.3% |
| Cc1ccc2c(=O)n3c(nc2c1)-c1ccccc1C3 [FX-4, 7-Methylisoindolo[1,2-b]quinazolin-10(12H)-one] | – | – | 91.2% | 85.9% | 102% | 90.6% | 90.4% | 86.6% | 96.8% | 64.9% |
